The text below walks through data of ChEMBL document CHEMBL2380295, “Structure-activity studies on the side chain of a simplified analog of aplysiatoxin (aplog-1) with anti-proliferative activity” (Bioorg Med Chem, 2013).

Test system in the first series: not listed separately
The series is described as follows: Cytotoxicity against human Raji cells assessed as cell viability at 10^-6 M. The format is cell-based. As to conditions: read-out: Activity.
As for `CC1(C)CC[C@@H]2CC(=O)O[C@@H](CO)CC(=O)O[C@@H]3C[C@@H](CCCCc4c(Br)cc(Br)c(O)c4Br)O[C@@]1(C3)O2`, the viability at 1 µM was determined as 40%.

Test system in the next series: not listed separately
The series is described as follows: Cytotoxicity against human Raji cells assessed as cell viability at 10^-7 M. The series is classed as cell-based. The conditions noted are these: read-out: Activity.
Turning to `CC1(C)CC[C@@H]2CC(=O)O[C@@H](CO)CC(=O)O[C@@H]3C[C@@H](CCCCc4c(Br)cc(Br)c(O)c4Br)O[C@@]1(C3)O2`, the viability at 0.1 µM came out at 40%.

For the next series, the system named is Human gammaherpesvirus 4. Briefly: Induction of EBV-early antigen expressed in human Raji cells at 10^-6 M after 48 hrs by immunofluorescence assay relative to control. The series is classed as organism-based. The conditions noted are these: human gammaherpesvirus 4, raji, 1 µM. A digest of the protocol:
(§1)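 Raji B-lymphoblastoid cells (5 × 10^5/mL) in RPMI 1640 with 10% FBS, with 4 mM sodium n-butyrate as synergist and test compound at 10^-7 or 10^-6 M (final DMSO 0.4%). Incubated 48 h at 37 °C under 5% CO2. Smears were stained by indirect immunofluorescence using NPC patient serum and FITC anti-human IgG. At least 500 cells counted; % EA-positive recorded; n = 3, SEM.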
In turn, `CC1(C)CC[C@@H]2CC(=O)O[C@@H](CO)CC(=O)O[C@@H]3C[C@@H](CCCCc4c(Br)cc(Br)c(O)c4Br)O[C@@]1(C3)O2` gave an Activity of 1.9%.

Another series concerns Human gammaherpesvirus 4. Briefly: Induction of EBV-early antigen expressed in human Raji cells at 10^-7 M after 48 hrs by immunofluorescence assay relative to control. The format is organism-based. As to conditions: human gammaherpesvirus 4, raji, 0.1 µM. The procedure, abridged:
as §1
`CC1(C)CC[C@@H]2CC(=O)O[C@@H](CO)CC(=O)O[C@@H]3C[C@@H](CCCCc4c(Br)cc(Br)c(O)c4Br)O[C@@]1(C3)O2`: the Activity was found to be 1.9%.

The test system of the next series is PC-3. Briefly: Growth inhibition of human PC3 cells after 48 hrs by sulforhodamine B assay. The series is classed as functional. The conditions noted are these: PC-3, 48 h. The procedure, abridged: (§2)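 Yamori 39-line human cancer panel, NCI method with modifications. Cells plated in RPMI 1640 plus 5% FBS, attached overnight, then exposed 48 h to compound at 10^-8, 10^-7, 10^-6, 10^-5 and 10^-4 M. Sulforhodamine B staining read at 525 nm; % growth = 100[(T−T0)/(C−T0)] from duplicate-point averages, with T0 the time-zero absorbance. GI50 is the concentration giving 50.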
In turn, `CC1(C)CC[C@@H]2CC(=O)O[C@@H](CO)CC(=O)O[C@@H]3C[C@@H](CCCCc4c(Br)cc(Br)c(O)c4Br)O[C@@]1(C3)O2` had a concentration for 50% growth inhibition (GI50) of 13.2 µM.

The test system of the next series is DU-145. Briefly: Growth inhibition of human DU145 cells after 48 hrs by sulforhodamine B assay. As to conditions: DU-145, 48 h. The format is functional. The procedure, abridged: as §2
In general terms: The SRB assay estimates cell density from bound dye.
In turn, `CC1(C)CC[C@@H]2CC(=O)O[C@@H](CO)CC(=O)O[C@@H]3C[C@@H](CCCCc4c(Br)cc(Br)c(O)c4Br)O[C@@]1(C3)O2` showed a GI50 of 17 µM.

The test system of the next series is MKN-74. Briefly: Growth inhibition of human MKN74 cells after 48 hrs by sulforhodamine B assay. The series is classed as functional. As to conditions: MKN-74, 48 h. The procedure, abridged: as §2
For `CC1(C)CC[C@@H]2CC(=O)O[C@@H](CO)CC(=O)O[C@@H]3C[C@@H](CCCCc4c(Br)cc(Br)c(O)c4Br)O[C@@]1(C3)O2`, growth was halved (GI50) at 21.9 µM.

For a further series, the system named is MKN-28. Briefly: Growth inhibition of human MKN28 cells after 48 hrs by sulforhodamine B assay. The series is classed as functional. As to conditions: MKN-28, 48 h. The procedure, abridged:
as §2
`CC1(C)CC[C@@H]2CC(=O)O[C@@H](CO)CC(=O)O[C@@H]3C[C@@H](CCCCc4c(Br)cc(Br)c(O)c4Br)O[C@@]1(C3)O2` had a 50% growth inhibitory concentration (GI50) of 18.2 µM.

A further series concerns MKN-45. The series is described as follows: Growth inhibition of human MKN45 cells after 48 hrs by sulforhodamine B assay. As to conditions: MKN-45, 48 h. The series is classed as functional. The procedure, abridged:
as §2
The compound `CC1(C)CC[C@@H]2CC(=O)O[C@@H](CO)CC(=O)O[C@@H]3C[C@@H](CCCCc4c(Br)cc(Br)c(O)c4Br)O[C@@]1(C3)O2` gave a GI50 of 11.5 µM.

In the next series the test system is MKN-7. Briefly: Growth inhibition of human MKN7 cells after 48 hrs by sulforhodamine B assay. The format is functional. The conditions noted are these: MKN-7, 48 h. The procedure, abridged: as §2
`CC1(C)CC[C@@H]2CC(=O)O[C@@H](CO)CC(=O)O[C@@H]3C[C@@H](CCCCc4c(Br)cc(Br)c(O)c4Br)O[C@@]1(C3)O2` had a 50% growth inhibitory concentration (GI50) of 20.9 µM.

A further series relates to St-4. Briefly: Growth inhibition of human St-4 cells after 48 hrs by sulforhodamine B assay. The format is functional. The conditions noted are these: St-4, 48 h. The procedure, abridged: as §2
`CC1(C)CC[C@@H]2CC(=O)O[C@@H](CO)CC(=O)O[C@@H]3C[C@@H](CCCCc4c(Br)cc(Br)c(O)c4Br)O[C@@]1(C3)O2` gave a concentration for 50% growth inhibition (GI50) of 3.09 µM.

Test system in a further series: not listed separately
Briefly: Growth inhibition of human MKN1 cells after 48 hrs by sulforhodamine B assay. The conditions noted are these: MKN-1, 48 h. The series is classed as functional. The procedure, abridged: as §2
Take `CC1(C)CC[C@@H]2CC(=O)O[C@@H](CO)CC(=O)O[C@@H]3C[C@@H](CCCCc4c(Br)cc(Br)c(O)c4Br)O[C@@]1(C3)O2`: the GI50 is 14.8 µM.

Test system in a further series: not listed separately
The series is described as follows: Growth inhibition of human RXF631L cells after 48 hrs by sulforhodamine B assay. The format is functional. As to conditions: RXF 631, 48 h. A digest of the protocol: as §2
`CC1(C)CC[C@@H]2CC(=O)O[C@@H](CO)CC(=O)O[C@@H]3C[C@@H](CCCCc4c(Br)cc(Br)c(O)c4Br)O[C@@]1(C3)O2`: the GI50 was 21.9 µM.

Another series relates to ACHN. Briefly: Growth inhibition of human ACHN cells after 48 hrs by sulforhodamine B assay. The format is functional.
Conditions: not given
The procedure, abridged: as §2
Regarding `CC1(C)CC[C@@H]2CC(=O)O[C@@H](CO)CC(=O)O[C@@H]3C[C@@H](CCCCc4c(Br)cc(Br)c(O)c4Br)O[C@@]1(C3)O2`, the GI50 was 16.2 µM.

In a further series the test system is OVCAR-8. Briefly: Growth inhibition of human OVCAR8 cells after 48 hrs by sulforhodamine B assay. As to conditions: OVCAR-8, 48 h. The series is classed as functional. The procedure, abridged:
as §2
Take `CC1(C)CC[C@@H]2CC(=O)O[C@@H](CO)CC(=O)O[C@@H]3C[C@@H](CCCCc4c(Br)cc(Br)c(O)c4Br)O[C@@]1(C3)O2`: the 50% growth inhibitory concentration (GI50) is 17.4 µM.

The subject of a further series is SK-OV-3. Briefly: Growth inhibition of human SKOV3 cells after 48 hrs by sulforhodamine B assay. The format is functional. The conditions noted are these: SK-OV-3, 48 h. A digest of the protocol: as §2
The compound `CC1(C)CC[C@@H]2CC(=O)O[C@@H](CO)CC(=O)O[C@@H]3C[C@@H](CCCCc4c(Br)cc(Br)c(O)c4Br)O[C@@]1(C3)O2` gave a GI50 of 32.4 µM.

The subject of a further series is OVCAR-5. Briefly: Growth inhibition of human OVCAR5 cells after 48 hrs by sulforhodamine B assay. The series is classed as functional. As to conditions: OVCAR-5, 48 h. The procedure, abridged:
as §2
The compound `CC1(C)CC[C@@H]2CC(=O)O[C@@H](CO)CC(=O)O[C@@H]3C[C@@H](CCCCc4c(Br)cc(Br)c(O)c4Br)O[C@@]1(C3)O2` had a 50% growth inhibitory concentration (GI50) of 18.6 µM.

Another series has as its system OVCAR-3. The series is described as follows: Growth inhibition of human OVCAR3 cells after 48 hrs by sulforhodamine B assay. The conditions noted are these: OVCAR-3, 48 h. The format is functional. The procedure, abridged: as §2
In turn, `CC1(C)CC[C@@H]2CC(=O)O[C@@H](CO)CC(=O)O[C@@H]3C[C@@H](CCCCc4c(Br)cc(Br)c(O)c4Br)O[C@@]1(C3)O2` gave a GI50 of 15.5 µM.

A further series concerns OVCAR-4. Briefly: Growth inhibition of human OVCAR4 cells after 48 hrs by sulforhodamine B assay. The format is functional. As to conditions: OVCAR-4, 48 h. The procedure, abridged:
as §2
With `CC1(C)CC[C@@H]2CC(=O)O[C@@H](CO)CC(=O)O[C@@H]3C[C@@H](CCCCc4c(Br)cc(Br)c(O)c4Br)O[C@@]1(C3)O2`, the GI50 is 20.9 µM.

Another series deals with DMS-114. Briefly: Growth inhibition of human DMS114 cells after 48 hrs by sulforhodamine B assay. The conditions noted are these: DMS-114, 48 h. The series is classed as functional. A digest of the protocol: as §2
`CC1(C)CC[C@@H]2CC(=O)O[C@@H](CO)CC(=O)O[C@@H]3C[C@@H](CCCCc4c(Br)cc(Br)c(O)c4Br)O[C@@]1(C3)O2` showed a concentration for 50% growth inhibition (GI50) of 25.7 µM.

For a further series, the system named is LOX IMVI. The series is described as follows: Growth inhibition of human LOXIMVI cells after 48 hrs by sulforhodamine B assay. The series is classed as functional.
Conditions: not given
The procedure, abridged:
as §2
With `CC1(C)CC[C@@H]2CC(=O)O[C@@H](CO)CC(=O)O[C@@H]3C[C@@H](CCCCc4c(Br)cc(Br)c(O)c4Br)O[C@@]1(C3)O2`, halving of growth (GI50) required 11.7 µM.

The next series has as its system A549. The series is described as follows: Growth inhibition of human A549 cells after 48 hrs by sulforhodamine B assay. The format is functional. The conditions noted are these: A549, 48 h. The procedure, abridged: as §2
As for `CC1(C)CC[C@@H]2CC(=O)O[C@@H](CO)CC(=O)O[C@@H]3C[C@@H](CCCCc4c(Br)cc(Br)c(O)c4Br)O[C@@]1(C3)O2`, the concentration for 50% growth inhibition (GI50) was 12.6 µM.

Another series deals with DMS-273. The series is described as follows: Growth inhibition of human DMS273 cells after 48 hrs by sulforhodamine B assay. As to conditions: DMS-273, 48 h. The series is classed as functional. A digest of the protocol:
as §2
As for `CC1(C)CC[C@@H]2CC(=O)O[C@@H](CO)CC(=O)O[C@@H]3C[C@@H](CCCCc4c(Br)cc(Br)c(O)c4Br)O[C@@]1(C3)O2`, the 50% growth inhibitory concentration (GI50) is 18.2 µM.

For orientation: GI50 means the concentration that inhibits growth by half.
